According to ChEMBL document CHEMBL4396869, “Design and Synthesis of Selective Phosphodiesterase 4D (PDE4D) Allosteric Inhibitors for the Treatment of Fragile X Syndrome and Other Brain Disorders” (J Med Chem, 2019):

Legend:
[1] = Drug level in human hepatocytes treated with 2-(4-((2-(3-Chlorophenyl)-6-ethylpyrimidin-4-yl)methyl)phenyl)acetamide assessed as metabolite formation measured after 4 hrs by LC-UV/MS/MS analysis; format: ADME, cell-based, Hepatocyte
Procedure, shortened: (§1)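 Metabolite identification: cryopreserved hepatocytes from male Wistar rat or human, 0.5×10^6 cells/mL in suspension, incubated 4 h at 37 °C; incubation medium analysed by LC-UV/MS/MS.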

[2] = Drug level in Wistar rat hepatocytes treated with 2-(4-((2-(3-Chlorophenyl)-6-ethylpyrimidin-4-yl)methyl)phenyl)acetamide assessed as metabolite formation measured after 4 hrs by LC-UV/MS/MS analysis; format: ADME, cell-based, Hepatocyte; procedure, shortened: as §1

Drug metabolism [1]: Metabolite_Detected
Drug metabolism [2]: Metabolite_Detected
Structure (SMILES): CCc1cc(Cc2ccc(CC(=O)O)cc2)nc(-c2cccc(Cl)c2)n1
